# Yeast growth inh: growth inhibitors of yeast BB579 in restrictive medium, primary screen, yeast lifespan-shortening project, S. cerevisiae. AID 804, 2007. inhibition, % at 10 µM. 140,000 tested, 0.51% active. OD615, 48 h;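 active = inhibition above a set limit, 3 SD over the mean compound inhibition, cut at about 44% in these data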
#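 System: Saccharomyces cerevisiae DeaD strain BB579, replicative lifespan model yeast. Buffer or medium: restrictive glucose-based CSMM-D medium. Doses: one dose, 10 µM compound with 0.25% DMSO. Timing: 4 h preincubation and 48 h exposure at 30 °C. Detection: turbidity as optical density at 615 nm. Benchmarks: amphotericin B 10 µg/mL, positive.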
# WT yeast gro inh: growth inhibition of WT strain, primary screen, mitochondrial fusion inhibitor project, WT and mutant strains, chemical genetic | AID 1362, 2008 | mitochondrial fusion phenotypic screen | inhibition, % at 10 µM | 190,000 tested, 2.1% active; in the data active = inhibition above about 58%; tested in S. cerevisiae
# KCC2 mod: KCC2 cotransporter modulators, thallium flux, primary screen, cell-based, HEK293 KCC2, FluoZin-2 fluorescence, MLSMR | 190,000 tested, 2.2% active | B-score of Tl+ flux slope (higher = more flux/activation; lower = inhibition) at 10 µM | AID 1456, 2008 | KCC2 cells, thallium flux FluoZin-2 fluorescence;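 active = thallium flux slope and its plate-corrected score both differing from the plate sample mean at a set confidence after two filtering rounds, in either direction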;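 also: slope of fluorescence scaled to starting intensity during 10 to 20 s after thallium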
# Yeast lifespan up: compounds extending yeast replicative lifespan, primary screen, S. cerevisiae, OD615 | 130,000 tested, 0.68% active | AID 775, 2007 | S. cerevisiae growth with nicotinamide; deaD strain in restrictive glucose medium | inhibition of the nicotinamide effect, % at 10 µM;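 active = inhibition above a set limit, placed 3 SD over the median of all compounds, cut at about 26% in these data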;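 also: 0% = nicotinamide-treated wells and 100% = cells grown without nicotinamide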
#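 System: Modified budding yeast, DeaD strain | Buffer or medium: Restrictive glucose medium | Also added: 1.5 mM nicotinamide | Doses: 10 µM single point, 0.25% DMSO | Schedule: 48 h compound exposure at 30 °C, humidified | Detection: Absorbance at 615 nm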
# RAM network inh: inhibitors of the yeast RAM network, primary screen, dse1pr::URA3 reporter, 5-FOA selection | 190,000 tested, 1.8% active | inhibition, % at 50 µM | S. cerevisiae dse1pr::URA3 reporter, 5-FOA growth OD615, 2 d; analog-sensitive cbk1-as2 kinase mutant strain;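 active = inhibition above a set limit, 3 SD over mean compound inhibition, cut at about 8.4% in these data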;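 also: 0% = DMSO-only wells with no growth and 100% = 10 µM 1-NA-PP1 full growth; inhibition rescues growth on 5-FOA so higher OD means more RAM inhibition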
# Starred values were filed as active, the others as inactive; · = no result shown. An excerpt weighted towards active compounds, which were near 5.5% of everything screened.
SMILES,Yeast growth inh,WT yeast gro inh,KCC2 mod,Yeast lifespan up,RAM network inh
Cc1cc(C)nc(N2CCCC(C(=O)NCc3ccccc3)C2)n1 (configuration not stated),-19,2,-0.47,·,0
Cc1cc(=O)[nH]c(Sc2c(-c3ccccc3)c3ccccc3[nH]c2=O)n1,-8,-10,-0.67,-11,8.7*
COC(=O)Cc1c(O)ccn(Cc2cccc3ccccc23)c1=O,-69,18,1.7,21,1
COc1ccc(CN(C(=O)Cn2nnc(-c3ccc(C)o3)n2)C(C(=O)NCC2CCCO2)c2ccco2)cc1 (configuration not stated),·,-6,0.089,·,9.1*
CC(=O)Nc1ccc(C(=O)OCC(=O)N(Cc2ccccc2)C(C)(C)C)cc1,-14,-4,-0.18,54*,0
COc1ccc(C(=O)C(OC(=O)c2ccccc2Cl)c2ccccc2)cc1 (configuration not stated),-37,-6,-0.12,4,11*
CC1=C/C(=N\OS(=O)(=O)c2ccccc2)C(C)=CC1=O,100*,75,-0.43,-19,-1
COc1ccccc1-c1cc(C(=O)Nc2ccccc2SC)no1,-44,9,0.1,-10,9.0*
Cc1cc(NC(=S)Nc2ccc(C)c(Cl)c2)n[nH]1,·,75*,-0.41,·,1
COc1ccc(CNC(=O)C2CCC(CNc3c(N4CCC(C)CC4)c(=O)c3=O)CC2)cc1 (configuration not stated),·,·,0.39,·,·
CCCN(CC(=O)Nc1ccc(Cl)cc1Cl)C(=O)/C=C/c1cccc([N+](=O)[O-])c1,-1,22,-0.34,0,6
CCOC(=O)NC(NC(=S)Nc1ccc(OC)cc1)C(Cl)(Cl)Cl (configuration not stated),-43,-2,0.7,4,5
Cc1ccc(S(=O)(=O)N(C)CC(=O)O/N=C(\N)c2cccc([N+](=O)[O-])c2)cc1,-13,-7,-0.54,-4,8
COc1ccc(S(=O)(=O)N/N=c2\oc3c(OC)cccc3cc2S(=O)(=O)c2ccc(C)cc2)cc1OC,·,-11,-0.96,·,11*
Cc1ccc(OCC(=O)N2CCc3ccccc3C2)c([N+](=O)[O-])n1,·,-5,-1.9,·,2
CCCCSCCCNC(=S)Nc1ccccc1C,·,73*,-0.38,·,-1
CCN(CC)Cc1c(O)c(Cl)cc2c(C)c(C)c(=O)oc12,-66,3,0.44,88*,1
Cc1ccc(Cl)cc1N1CCN(CC(=O)NC2CCCc3ccccc32)CC1 (configuration not stated),-4,74*,-0.065,-2,1
Cc1c(NC(=O)NCCN2C(=O)C3C4C=CC(C4)C3C2=O)c(=O)n(-c2ccccc2)n1C (configuration not stated),23,12,-2.6,-3,6
Cc1ccc(-c2nc(P(=O)(c3ccccc3)c3ccccc3)c(N3CCOCC3)o2)cc1,-24,6,-1.7,7,2
CN1CCC2(CC1)Nc1nc(SCc3ccc(Cl)cc3)nn1C1=C2CN(C)CC1,5,66*,-0.26,-26,-1
CSc1ccccc1NC(=O)Nc1cccc(Cl)c1C,·,10,-0.088,·,5
C1=C(CCNc2ncnc3c2[nH]c2ccccc23)CCCC1,-24,87*,-2.5,-2,3
COc1cc2c(cc1OC)C(C)N(C(=O)c1cc3c(s1)-c1ccccc1OC3)CC2 (configuration not stated),-7,51,-0.77,0,4
CCOC(=O)c1sc(NC(=S)NC(=O)c2ccco2)nc1C,-19,-2,47*,-6,1
SMILES,Yeast growth inh,WT yeast gro inh,KCC2 mod,Yeast lifespan up,RAM network inh
Cc1ccc(/C=C2\C(=O)Nc3ccccc32)o1,60*,10,-1.1,-7,1
CNC(=O)COc1ncnc2sccc12,-16,-3,0.0086,-14,0
CCC(C(=O)OCC(=O)Nc1cc(Cl)cc(Cl)c1)c1ccccc1 (configuration not stated),-63,79*,·,2,11*
Cc1cc([N+](=O)[O-])ccc1NCc1ccc2ccccc2c1,-51,3,-0.68,-9,9.8*
Cc1ccsc1C1Nc2ccc3ncccc3c2C2=C1C(=O)CC(C)(C)C2 (configuration not stated),-48,-2,-2.5,-7,1
CCOc1ccc(/C=C/C(=O)c2c(O)c3ccccc3oc2=O)cc1,-71,-14,0.0015,80*,3
Cc1ccc(OCC(=O)NC(=S)Nc2cccc(NC(=O)c3ccccc3)c2)cc1,-20,4,0.89,7,4
COc1ccc(N2C(=S)NC3CS(=O)(=O)CC32)cc1 (configuration not stated),·,·,1.1,·,·
CCO[C@@H]1OC(C(=O)N2CCN(Cc3ccccc3)CC2)=C[C@H](c2csc3ccccc23)[C@H]1CCCO,·,15,-2.2,·,1
CC1(C)CC(=O)C2=C(C1)N=c1s/c(=C/c3ccc(F)c(F)c3)c(=O)n1C2c1ccc(F)cc1 (configuration not stated),-55,76*,·,-12,4
O=C(N/N=C/C=C/c1ccccc1)c1ccc(Br)cc1,-37,0,0.24,-6,1
Cc1cc(OCc2ccc(C(=O)NN=C3CCCC3)cc2)ccc1Cl,97*,71,-0.38,-6,0
CCOc1cc(S(=O)(=O)Nc2ccc(Cl)cn2)ccc1Cl,-20,-1,-0.019,·,3
Cc1cc(-c2n[nH]c(=S)n2/N=C/c2ccc(C)s2)n[nH]1,-44,-17,0.41,6,3
CC1=NN(c2ccc(Cl)cc2)C(=O)/C1=C\c1cccn1-c1ccc(S(N)(=O)=O)cc1,-50,81*,0.57,-4,3
Cc1ccccc1-n1nnnc1SCC(N)=O,8,2,0.61,-6,4
COC(=O)c1ccccc1NC(=O)COC(=O)c1ccccc1N=Nc1ccc(N(C)C)cc1,-53,12,-0.74,-2,5
CN1CCN(C2=Cc3ccccc3Sc3cc(F)ccc32)CC1,6,94*,0.35,·,2
O=[N+]([O-])c1ccc(N/N=C/c2ccc[nH]2)cc1,87*,44,-1.7,-6,8.9*
N#CCCN(C(=O)COC(=O)c1ccc(CNS(=O)(=O)c2ccc(F)c(Cl)c2)cc1)c1ccc(F)cc1,-23,-11,-1,-5,11*
CCc1ccc(/C=C2/SC(=S)N(CC(=O)Nc3nc4ccccc4s3)C2=O)cc1,-55,0,4.9*,-2,3
Cc1cc(C)c(Cn2cnc(-c3ccc([N+](=O)[O-])cc3)c2)c(C)c1,-9,60*,·,-13,3
CCOC(=O)c1cc2occc2n1CCCN1C(=O)c2ccccc2C1=O,-42,25,·,-12,9.2*
Cc1ccccc1NC(=O)Cn1nnc2ccccc21,·,9,0.9,·,-1
COc1cccc(-c2noc(CCC(=O)NCC3CCCO3)n2)c1 (configuration not stated),·,-1,-2.5,·,1

# Assay outcomes (PubChem BioAssay)
